Reference: ChEMBL document CHEMBL1157404, “Linear and cyclic peptides from the entomopathogenic bacterium Xenorhabdus nematophilus” (J Nat Prod, 2008)
Converted amounts (≈) assume the structure as drawn. The source made the active and inactive calls. The calls are words filed in the database; no cut-off is given here. Bridge positions count the residues as written; N and C are the ends. Square brackets hold non-standard residues; d marks the D form. Peptide text beside a SMILES is read from it. * marks the point of attachment. NMeF = CN[C@@H](Cc1ccccc1)C(=O)O; NMeL = CN[C@@H](CC(C)C)C(=O)O; NHPhenethyl = c1ccc(CCN*)cc1; PhAc = O=C(Cc1ccccc1)*; βAla = NCCC(=O)O

What was measured:
Mammaliicoccus lentus [1] = experiment: Antibacterial activity against Staphylococcus lentus DSM 6672; type: functional
Artemia salina = experiment: Toxicity against Artemia salina assessed as number of immotile nauplii per well after 24 hrs; type: organism-based
Outline: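 Compounds were serially diluted 2-fold over 50 to 0.781 µg/well in microplate wells, and the wells were dried before the brine shrimp nauplii were exposed.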

Xanthomonas campestris [2] = experiment: Antibacterial activity against Xanthomonas campestris DSM 2405; type: functional
Pseudomonas syringae [3] = experiment: Antibacterial activity against Pseudomonas syringae var.aptata DSM 50252; type: functional
Bacillus subtilis [4] = experiment: Antibacterial activity against Bacillus subtilis DSM 347; type: functional
Bacillus subtilis [5] = experiment: Antibacterial activity against Bacillus subtilis DSM 347 at 40 ug/mL; type: functional, organism-based
Pseudomonas syringae [6] = experiment: Antibacterial activity against Pseudomonas syringae var.aptata DSM 50252 at 40 ug/mL; type: functional, organism-based
Erwinia amylovora [7] = experiment: Antibacterial activity against Erwinia amylovora at 40 ug/mL; type: functional, organism-based
Ralstonia solanacearum [8] = experiment: Antibacterial activity against Ralstonia solanacearum DSM 9544 at 40 ug/mL; type: functional, organism-based
Escherichia coli = experiment: Antibacterial activity against Escherichia coli K12 DSM 489 at 40 ug/mL; type: functional, organism-based
Xanthomonas campestris [9] = experiment: Antibacterial activity against Xanthomonas campestris DSM 2405 at 40 ug/mL; type: functional, organism-based
Nakaseomyces glabratus = experiment: Antifungal activity against Candida glabrata DSM 6425 at 40 ug/mL; type: functional, organism-based
Mammaliicoccus lentus [10] = experiment: Antibacterial activity against Staphylococcus lentus DSM 6672 at 40 ug/mL; type: functional, organism-based
Pseudomonas fluorescens [11] = experiment: Antibacterial activity against Pseudomonas fluorescens NCIMB 10586 at 40 ug/mL; type: functional, organism-based
Galleria mellonella = experiment: Insecticidal activity against Galleria mellonella after 6 days; type: functional, organism-based
Outline: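 Oral toxicity test on greater wax moth larvae. Compounds were dissolved at 1 mg/mL in 50% aqueous EtOH. Larvae were held at 35 °C for 6 days, then mortality and ability to spin silk were recorded. Four replicates were run, with two for one compound.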

Ralstonia solanacearum [12] = experiment: Antibacterial activity against Ralstonia solanacearum DSM 9544; type: functional
Pseudomonas fluorescens [13] = experiment: Antibacterial activity against Pseudomonas fluorescens NCIMB 10586; type: functional
Erwinia amylovora [14] = experiment: Antibacterial activity against Erwinia amylovora; type: functional

Structure (SMILES) | Activity (Mammaliicoccus lentus [1]) [%] | IC50 (Artemia salina) [µg/mL] | MIC (Xanthomonas campestris [2]) [µg/mL] | MIC (Pseudomonas syringae [3]) [µg/mL] | MIC (Bacillus subtilis [4]) [µg/mL] | Activity (Bacillus subtilis [5]) | Activity (Pseudomonas syringae [6]) | Activity (Erwinia amylovora [7]) | Activity (Ralstonia solanacearum [8]) | Activity (Escherichia coli) | Activity (Xanthomonas campestris [9]) | Activity (Nakaseomyces glabratus) | Activity (Mammaliicoccus lentus [10]) | Activity (Pseudomonas fluorescens [11]) | Activity (Galleria mellonella) | MIC (Ralstonia solanacearum [12]) [µg/mL] | MIC (Pseudomonas fluorescens [13]) [µg/mL] | MIC (Erwinia amylovora [14]) [µg/mL]
CC(C)CC(NC(=O)[C@@H](O)[C@@H](O)C1CCCN1)C1Cc2cccc(O)c2C(=O)O1 (stereo partly specified) | 70 | 9 (≈ 22.1 µM) | 40 (≈ 98.4 µM) | 40 (≈ 98.4 µM) | 20 (≈ 49.2 µM) |  |  |  |  |  |  |  |  |  |  |  |  | 
CC[C@H](C)C(=O)C(=O)NCCc1c[nH]c2ccccc12 [NEMATOPHIN] |  | 50 (≈ 184 µM) |  |  |  | inactive | inactive | inactive | inactive | inactive | inactive | inactive | inactive | inactive |  |  |  | 
C[C@H]1OC(=O)CCNC(=O)[C@H](Cc2c[nH]c3ccccc23)NC(=O)[C@H](Cc2c[nH]c3ccccc23)NC(=O)[C@H]1NC(=O)Cc1ccccc1 [XENEAMATIDE] (PhAc-TWW[βAla]; ester 1-C) |  |  |  | 10 (≈ 15.1 µM) | 10 (≈ 15.1 µM) |  |  |  |  |  |  |  |  |  | Active | 10 (≈ 15.1 µM) | 10 (≈ 15.1 µM) | 10 (≈ 15.1 µM)
CN[C@@H](CC(C)C)C(=O)N(C)[C@@H](Cc1ccccc1)C(=O)NCCc1ccccc1 [XENORTIDE A] (H-[NMeL]-[NMeF]-NHPhenethyl) |  | 200 (≈ 488 µM) |  |  |  | inactive | inactive | inactive | inactive | inactive | inactive | inactive | inactive | inactive |  |  |  | 
CN[C@@H](CC(C)C)C(=O)N(C)[C@@H](Cc1ccccc1)C(=O)NCCc1c[nH]c2ccccc12 [XENORTIDE B] |  | 200 (≈ 446 µM) |  |  |  | inactive | inactive | inactive | inactive | inactive | inactive | inactive | inactive | inactive |  |  |  | 
